MrgX1 agonist: agonists of human MrgX1 receptor, primary screen, HEK293 cells, Fluo-4 calcium flux; Mas-related G-protein coupled receptor member X1 (Homo sapiens), Q96LB2; Fluo-4 calcium fluorescence, agonist mode; stronger effect = higher value; B-score at 10 µM; 0.44% of 310,000 active;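 active = calcium response B-score plate-corrected fluorescence ratio at least 3 library SD, with starting fluorescence B-score inside 5 SD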
Target sequence (Q96LB2 whole entry, looked up): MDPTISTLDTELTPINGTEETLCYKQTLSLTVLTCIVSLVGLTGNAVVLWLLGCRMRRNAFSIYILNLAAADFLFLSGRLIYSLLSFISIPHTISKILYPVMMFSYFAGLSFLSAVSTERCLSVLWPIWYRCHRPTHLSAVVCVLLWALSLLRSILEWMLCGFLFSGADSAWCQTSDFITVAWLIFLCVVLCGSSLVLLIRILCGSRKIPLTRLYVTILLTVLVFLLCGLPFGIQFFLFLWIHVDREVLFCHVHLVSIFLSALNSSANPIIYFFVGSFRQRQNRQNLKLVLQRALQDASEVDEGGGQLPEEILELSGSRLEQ
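Assay system: MrgX1-expressing HEK293 cells / Amount: fifteen thousand cells per well / Doses: test compound in the initial addition of three / Timing: cells plated overnight, dye loaded 0.5 h 37 °C, 0.5 h room temperature / Technique: kinetic calcium dye fluorescence, Fluo-4 NW / Control set: positive and negative controls per plate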
MrgX1 PAM: positive allosteric modulators of MrgX1, primary screen, HEK293 cells, Fluo-4 calcium flux; AID 588675, 2011; 0.63% of 310,000 active; B-score at 10 µM; FDSS; stronger effect = higher value; Mas-related G-protein coupled receptor member X1 (Homo sapiens), Q96LB2;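 active = plate-corrected calcium response at least 3 library SD above typical, normal starting fluorescence, not activating the receptor alone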;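 note: compound read alongside a low EC10 to EC30 dose of BAM8-22 agonist; peak minus trough fluorescence over baseline measured at the second addition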
MrgX1 antagonist: antagonists of human MrgX1 receptor, primary screen, HEK293 cells, Fluo-4 calcium flux. Mas-related G-protein coupled receptor member X1 (Homo sapiens), Q96LB2. BAM8-22 antagonism; stronger effect = lower value. B-score at 10 µM. 1.3% of 310,000 active. AID 588676, 2011;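 active = calcium-response B-score plate-corrected more than 3 library SD below zero, starting fluorescence within 5 deviations, no agonist response on first addition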;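 note: peak minus trough fluorescence over baseline after final BAM8-22 challenge near maximal dose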
RGS4 pot: RGS4 potentiators or activators, primary screen, cell-based, HEK293 M3R inducible RGS4, calcium flux | carbachol calcium flux Fluo4; stronger effect = lower value | B-score at 10 µM | 0.92% of 310,000 active | AID 463111, 2010;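 active = B-score of the integrated calcium signal more than 4 SD below the library mean, with starting fluorescence not abnormally high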;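 note: negative B-score means reduced calcium response which marks RGS4 activation or potentiation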
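Material: Inducible-RGS4 HEK293 cells carrying M3 receptor; also added: carbachol at ECmax as muscarinic agonist stimulus; incubation: compound preincubation 20 min at room temperature before agonist; signal: Fluo4-AM (2 µM) calcium-flux fluorescence, kinetic read; measure: integrated calcium ratio converted to B score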
RGS4 block: RGS4 inhibitors, primary screen, cell-based, HEK293 M3R inducible RGS4, calcium flux | Regulator of G-protein signaling 4 (Homo sapiens), P49798 | Fluo-4 calcium flux; stronger effect = higher value; triggered by carbachol at its EC20 | B-score at 10 µM | 0.45% of 310,000 active | AID 463165, 2010;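 active = B-score, a plate-corrected calcium signal, over three deviations above library mean, with baseline fluorescence within five deviations of library mean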;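 note: RGS4 expression induced by doxycycline in cells with stable M3 receptor; B-score is computed from the integrated fluorescence ratio over baseline after carbachol; higher B-score means a larger calcium signal and so more RGS4 inhibition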
Target sequence (P49798 whole entry, looked up): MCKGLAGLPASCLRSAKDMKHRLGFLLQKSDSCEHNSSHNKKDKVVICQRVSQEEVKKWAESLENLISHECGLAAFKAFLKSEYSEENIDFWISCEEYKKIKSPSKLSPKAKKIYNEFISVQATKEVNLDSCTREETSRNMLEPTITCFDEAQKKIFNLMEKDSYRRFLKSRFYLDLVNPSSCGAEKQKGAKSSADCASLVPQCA
MrgX1 antag conf: MrgX1 receptor antagonists, duplicate retest, confirmation, HEK293 cells, Fluo-4 calcium flux; shares compounds with MrgX1 antagonist; BAM8-22 calcium flux; stronger effect = lower value; remaining BAM8-22 calcium response % of control (stronger effect = lower value), % at 10 µM; 19% of 2,300 active; AID 602420, 2012;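 active = remaining agonist calcium response no higher than 100% minus 3 SD of agonist-only control wells, with starting fluorescence near control levels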;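 note: agonist BAM8-22 given at a near maximal EC90 to ECmax level; peak minus minimum fluorescence divided by baseline after agonist addition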
HEK293 Ca flux: nonspecific calcium signal in parental HEK293, confirmation, counter-screen for MrgX1 antagonist project, parental HEK293 cells, Fluo-4 calcium flux; shares compounds with MrgX1 antagonist; fluorescence ratio F(max-min)/F0 at 10 µM; AID 624111, 2012; 2% of 4,000 active; Fluo-4 calcium fluorescence, FDSS;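 active = duplicate-averaged calcium fluorescence ratio at least three times the standard deviation of buffer wells, a nonspecific response in parental cells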
HEK293 Ca counter: calcium response in parental HEK293 cells, primary screen, counter-screen for MrgX1 allosteric activator project, cell-based, Fluo-4 calcium flux, duplicate; 0.4% of 4,000 active; Fluo-4 fluorescence ratio; stronger effect = higher value; fluorescence ratio F(max-min)/F0 at 10 µM; shares compounds with MrgX1 antagonist; AID 624114, 2012;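 active = calcium fluorescence ratio, averaged over duplicates, at least 3 SD of the buffer-well ratio, meaning a nonspecific response in receptor-free cells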;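 note: untransfected parental HEK293 lacking MrgX1 used as counterscreen for MrgX1 allosteric activators; fluorescence change taken during the second addition on a kinetic imager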
HEK293 Ca cntr2: calcium response in parental HEK293 cells, primary screen, counter-screen for MrgX1 agonist project, cell-based, Fluo-4 calcium flux, duplicate, agonist mode; 8.7% of 4,000 active; Fluo-4 calcium fluorescence (FDSS); stronger effect = higher value; shares compounds with MrgX1 antagonist; fluorescence ratio F(max-min)/F0 at 10 µM;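 active = calcium fluorescence ratio at least three times the spread of buffer wells, meaning a non-specific response in parental cells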
* marks the source's active call; other numbers are inactive results; i = inactive; / = no result shown; ! = not active in a repeat. Most compounds without a hit are left out; they make up all but 3.5% or so of the library.

SMILES	MrgX1 agonist	MrgX1 PAM	MrgX1 antagonist	RGS4 pot	RGS4 block	MrgX1 antag conf	HEK293 Ca flux	HEK293 Ca counter	HEK293 Ca cntr2
CCCCC(=O)NC(=S)Nc1ccc(NC(=O)C(C)C)c(OC)c1	i	i	i	i	i	/	/	/	/
CCN(CC)S(=O)(=O)c1ccc(C(=O)Oc2cc(C)[nH]c(=O)c2[N+](=O)[O-])cc1	i	i	i	i	i	/	/	/	/
COC(CNC(=O)C(=O)NCC1OCCN1C(=O)c1ccc(Cl)cc1)OC (stereo not drawn)	i	i	i	i	i	/	/	/	/
CCCCn1c(N)c(N(CCOC)C(=O)C2CC(=O)N(Cc3ccc(C)cc3)C2)c(=O)[nH]c1=O (stereo not drawn)	i	i	i	i	i	/	/	/	/
COc1cc(CC(=O)N(C)CC(=O)Nc2ccc(Cl)c(C(F)(F)F)c2)cc(OC)c1OC	i	i	i	i	i	/	/	/	/
CC1CCC(C(C)C)C(OC(=O)Cn2c(-c3ccc(Cl)cc3)[n+](C)c3ccccc32)C1 (stereo not drawn)	i	i	-9.9*	-8.6*	i	45%*	i	i	i
Cc1ccc(NC(=O)c2sccc2C)cc1S(=O)(=O)N(C)C	i	i	-5.2*	i	i	i	i	i	i
CN(C)CCCC(C)(O)C(Cc1ccccc1)c1ccccc1 (stereo not drawn)	i	i	-6.5*	i	i	i	i	i	i
CCN(CC)CCN1C(=O)Cn2c(C)c(C)c3cccc1c32	i	i	-5*!	i	i	i	i	i	i
CN(Cc1ccc(C#CCCO)cc1)CC1CCCN(CCc2ccc(Cl)cc2)C1 (stereo not drawn)	i	i	i	i	i	/	/	/	/
CCOC(=O)c1cc(C#N)c(Oc2ccc(F)cc2)nc1-c1ccccc1	i	i	i	i	i	/	/	/	/
COCCN(C(=O)c1cc(-c2ccncc2)nc2ccccc12)c1c(N)n(CC(C)C)c(=O)[nH]c1=O	i	i	i	i	i	/	/	/	/
O=C(c1ccco1)N1CCN(c2ncnc3scc(-c4ccc(F)cc4)c23)CC1	i	i	i	i	i	/	/	/	/
Cc1nn(-c2ccccc2)nc1C(=O)Nc1ccc2c(c1)OCCO2	i	i	-12*	i	i	i	i	i	i
Cc1nnc(SCC(=O)N(Cc2ccccc2)C(C)(C)C)[nH]c1=O	i	i	-4.6*	i	i	i	i	i	i
COc1cccc(N/C=C/C(=O)c2ccc(OC)c(OC)c2)c1	i	i	i	i	i	/	/	/	/
CN1C/C(=C\c2ccc(N3CCOCC3)cc2)C(=O)/C(=C/c2ccc(N3CCOCC3)cc2)C1	i	i	i	i	i	/	/	/	/
CCOc1ccccc1N1CCN(C/C=C/c2ccc(N(C)C)cc2)CC1	i	i	-4.7*	i	i	i	i	i	i
O=C(Nc1ccc(CN2CCOCC2)cc1)c1cc2ccccn2n1	i	i	-4.9*	i	i	i	i	i	i
NS(=O)(=O)c1ccc(CNC(=O)CSc2nc3ccc(Cl)cc3[nH]2)cc1	i	i	i	i	i	/	/	/	/
Cc1cc(C)c(NC(=O)Cc2ccc(-n3cccc3)cc2)c(C)c1	i	i	-5.5*	i	i	i	i	i	i
Fc1ccccc1-c1n[nH]c(=S)n1CC1CCCO1 (stereo not drawn)	i	i	-6.3*	i	i	i	i	i	i
CC1Cc2ccccc2N1C(=O)c1ccc(N2CCCCC2)c([N+](=O)[O-])c1 (stereo not drawn)	i	i	-11*	i	i	i	i	i	i
Cc1ccc(C(=O)NC(=S)Nc2ccccc2N2CCCC2)cc1[N+](=O)[O-]	i	i	-23*	i	i	i	i	i	i
C=C1c2ccccc2NC(=O)N1c1ccc(C)cc1	i	i	-8.7*	i	i	i	i	i	i
SMILES	MrgX1 agonist	MrgX1 PAM	MrgX1 antagonist	RGS4 pot	RGS4 block	MrgX1 antag conf	HEK293 Ca flux	HEK293 Ca counter	HEK293 Ca cntr2
CC(=O)c1ccc(N2C(=O)C3C(C2=O)C(C(=O)c2ccc(Cl)cc2)N2CCCC32)cc1 (stereo not drawn)	/	/	/	i	i	/	/	/	/
Cc1cc2c(cc1S(=O)(=O)N(C)c1ccccc1)n(C)c(=O)n2C	i	i	i	i	i	/	/	/	/
Cc1cc(C(=O)COc2ccccc2C(N)=O)c(C)n1CC1CCCO1 (stereo not drawn)	i	i	-4.7*	i	i	71%*	i	i	i
Cc1ccc(NC(=O)Cc2c(Cl)cccc2Cl)cc1S(=O)(=O)N(C)C	i	i	-19*	i	i	i	i	i	i
CN1CCN(C(=O)Cn2ncc3c([nH]c4ccccc43)c2=O)CC1	i	i	i	i	i	/	/	/	/
O=C(CCN1C(=O)S/C(=C\c2cccs2)C1=O)NC1=NCCS1	i	i	i	i	i	/	/	/	/
CCOc1ccc2ccccc2c1CNCCc1ccc(S(N)(=O)=O)cc1	i	i	-4.8*	i	i	55%*	i	i	i
COC(=O)CCc1c(C)c(C(=O)c2ccc(F)cc2)c2ccccn12	i	i	-5.7*	i	i	i	i	i	i
CCOC(=O)N1CCN(c2nc(C)c3c(n2)CC(C)CC3=O)CC1 (stereo not drawn)	i	i	i	i	i	/	/	/	/
O=C(CSc1nccn1Cc1ccccc1)NCc1ccccc1	i	i	i	i	i	/	/	/	/
COc1ccc(Nc2nc(N)nc(CSc3nccc(C)n3)n2)cc1	i	i	-9.5*	i	i	i	i	i	i
O=C(NCc1cccnc1)C1CCCN(Cc2cnn(-c3ccccc3)c2-n2cccc2)C1 (stereo not drawn)	i	i	i	i	i	/	/	/	/
O=C(NCCC1=CCCCC1)C(=O)c1c[nH]c2ccccc12	i	i	i	i	i	/	/	/	/
COc1ccccc1CNC(=O)COC(=O)C1CCN(c2ccc(C(F)(F)F)cn2)CC1	i	i	-7.6*	i	i	i	i	i	i
Cc1cc(C)c(C(=O)OCC(=O)Nc2cccc(S(=O)(=O)N3CCCCC3)c2)c(C)c1	i	i	-11*	i	i	i	i	i	i
